A short description of assay [1]: Percent efficacy relative to 5-HT. In kind it is functional. The gist of the method:
(§1)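 Agonist-induced [35S]GTPγS binding was measured in CHO cells stably transfected with human 5-HT1D receptors. The output was EC50 together with intrinsic efficacy, expressed as percent of the maximal 5-HT response.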

The target in assay [2] is T1, 5-hydroxytryptamine receptor 1D (Homo sapiens, UniProt P28221). The assay is described as follows: Measurement of agonist induced [35S]GTP-gamma-S, binding in CHO cells stably transfected with 5-hydroxytryptamine 1D receptor. Type of assay: functional, cell-based. The gist of the method:
as §1
In general terms: Binding of GTPγS marks nucleotide exchange on a G protein.

For assay [3], the target named is 5-hydroxytryptamine receptor 1B (Homo sapiens, UniProt P28222). The assay is described as follows: Binding affinity to human cloned 5-hydroxytryptamine 1B receptor in CHO cells by [3H]5-HT binding displacement. Type of assay: cell-based.
Chain of 5-hydroxytryptamine receptor 1B (P28222 whole entry): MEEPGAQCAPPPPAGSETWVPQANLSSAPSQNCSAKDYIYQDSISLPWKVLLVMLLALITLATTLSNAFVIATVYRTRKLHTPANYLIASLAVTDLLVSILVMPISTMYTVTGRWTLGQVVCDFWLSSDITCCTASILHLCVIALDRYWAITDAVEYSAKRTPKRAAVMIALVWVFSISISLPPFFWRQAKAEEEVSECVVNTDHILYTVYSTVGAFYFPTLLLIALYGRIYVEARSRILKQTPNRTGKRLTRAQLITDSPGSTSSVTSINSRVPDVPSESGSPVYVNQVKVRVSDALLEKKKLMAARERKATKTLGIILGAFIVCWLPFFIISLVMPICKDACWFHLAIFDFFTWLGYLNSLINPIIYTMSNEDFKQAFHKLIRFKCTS
The target in assay [4] is Serotonin 1 receptors; 5-HT1B & 5-HT1D (Homo sapiens) (UniProt P28222+P28221). The assay is described as follows: Binding selectivity for 5-HT 1D/1B receptors. Type of assay: protein assay.
Assay [5] has as its target T1, 5-hydroxytryptamine receptor 1D. Description: Binding affinity by displacement to human cloned 5-hydroxytryptamine 1D receptor in CHO cells by [3H]5-HT displacement. In kind it is cell-based. The procedure, abridged: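 Cloned human 5-HT1D receptors were stably expressed in CHO cells. Compounds displaced [3H]-5-HT, used at the receptor's KD, and IC50 was read from the displacement. Values are the mean of two independent determinations, each run in triplicate.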

A short description of assay [6]: efficacy relative to 5-HT. In kind it is functional. The gist of the method: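 Agonist-induced [35S]GTPγS binding in CHO cells stably transfected with human 5-HT1D receptors. Intrinsic efficacy is expressed as percent of the maximal 5-HT response.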

T1 sequence (P28221 whole entry): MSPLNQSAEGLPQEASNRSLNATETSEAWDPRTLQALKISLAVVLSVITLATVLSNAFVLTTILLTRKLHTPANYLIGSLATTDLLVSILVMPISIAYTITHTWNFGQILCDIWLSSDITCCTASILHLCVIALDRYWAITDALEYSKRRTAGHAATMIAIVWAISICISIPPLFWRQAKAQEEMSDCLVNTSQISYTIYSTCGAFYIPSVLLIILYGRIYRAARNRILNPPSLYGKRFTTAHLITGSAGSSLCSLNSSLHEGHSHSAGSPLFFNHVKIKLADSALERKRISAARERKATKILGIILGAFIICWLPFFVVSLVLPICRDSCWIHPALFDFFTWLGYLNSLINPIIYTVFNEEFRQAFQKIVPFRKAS

In general, EC50 refers to the concentration needed to bring the measured effect to its halfway point. As usually defined, the IC50 is the point on the concentration scale where inhibition reaches its midpoint. Higher therefore signals a need for much substance. `c1ccc(CNCC2CCN(CCc3c[nH]c4ccc(-n5cnnc5)cc34)C2)cc1` (single isomer, unassigned) had an Efficacy in assay [1] of 102%. The same compound gave a 50% effective concentration (EC50) in assay [2] of 4.1 nM. The IC50 in assay [3] was 50 nM; in assay [5], 1.6 nM. In addition, the Selectivity ratio in assay [4] amounted to 31.

Turning to `CN(Cc1ccccc1)C[C@@H]1CCN(CCc2c[nH]c3ccc(-n4cnnc4)cc23)C1`, in assay [1], the Efficacy was determined as 102%. This compound registered an EC50 in assay [2] of 1.6 nM. For the same compound, the results for the IC50 in assay [3] and in assay [5] were 33 nM and 0.7 nM, respectively. Further, the Selectivity ratio in assay [4] worked out at 47.

Turning to `CN(Cc1ccccc1)[C@@H]1CCN(CCc2c[nH]c3ccc(-n4cnnc4)cc23)C1`, the IC50 in assay [3] stood at 210 nM; in assay [5] it was 38 nM. In assay [4], the Selectivity ratio came out at 5.5.

Consider `c1cc2[nH]cc(CCN3CCCCC3)c2cc1-n1cnnc1`, for which the IC50 is 568 nM in assay [3] and 200 nM in assay [5]. Moreover, the Selectivity ratio in assay [4] was found to be 3.

Turning to `c1cc2[nH]cc(CCCN3CCCCC3)c2cc1-n1cnnc1`, the IC50 in assay [3] was 15 nM; in assay [5] it was 24 nM. The Selectivity ratio in assay [4] came to 0.6.

Take `OC[C@H](NC1CCN(CCCc2c[nH]c3ccc(-n4cnnc4)cc23)CC1)c1ccccc1`: the Efficacy in assay [1] is 95%. This compound gave an EC50 in assay [2] of 1.8 nM. Moreover, the IC50 in assay [3] came to 114 nM; in assay [5], 1.3 nM. In addition, in assay [4], the Selectivity ratio worked out at 88.

`c1ccc(CNC2CCN(CCCc3c[nH]c4ccc(-n5cnnc5)cc34)CC2)cc1` came in with an Efficacy in assay [1] of 76%. For the same compound, in assay [2], the EC50 was determined as 8 nM. Further, the IC50 in assay [3] is 125 nM; in assay [5] it was 4.8 nM. The Selectivity ratio in assay [4] came out at 26.

Regarding `O=C(c1ccc(F)cc1)C1CCN(CCn2c(=O)[nH]c3ccccc3c2=O)CC1` [KETANSERIN], the IC50 in assay [3] worked out at 6500 nM; in assay [5], 260 nM. For the same compound, the Selectivity ratio in assay [4] came out at 25.

`CN(Cc1ccccc1)CC1CCN(CCCc2c[nH]c3ccc(-n4cnnc4)cc23)CC1` came in with an Efficacy in assay [1] of 93%. Besides, the midpoint of the response in assay [2], the EC50, lay at 0.9 nM. Moreover, the half-maximal inhibitory concentration (IC50) in assay [3] was determined as 28 nM; in assay [5], 0.95 nM. In addition, the Selectivity ratio in assay [4] was 29.

In assay [1], `CN(C)CCc1c[nH]c2ccc(-n3cnnc3)cc12` yielded an Efficacy of 117%. The compound further had a concentration giving a half-maximal response (EC50) in assay [2] of 0.45 nM. Further, the concentration for half-maximal inhibition (IC50) stood at 1.4 nM in assay [3] and 0.3 nM in assay [5]. Further, in assay [4], the Selectivity ratio came out at 4.7.

In turn, `C[C@@H](NC1CCN(CCCc2c[nH]c3ccc(-n4cnnc4)cc23)CC1)c1ccccc1` returned an Efficacy in assay [1] of 96%. The same compound gave a concentration giving a half-maximal response (EC50) in assay [2] of 1.5 nM. Also, the half-maximal inhibitory concentration (IC50) was found to be 35 nM in assay [3] and 0.35 nM in assay [5]. In addition, in assay [4], the Selectivity ratio was 100.

Regarding `c1ccc(CO[C@@H]2CCN(CCc3c[nH]c4ccc(-n5cnnc5)cc34)C2)cc1` (stereo in doubt; 4b) [listing 1 of 2 here], the EC50 in assay [2] stood at 15 nM. Also, the half-maximal inhibitory concentration (IC50) in assay [3] stood at 146 nM; in assay [5] it was 6.3 nM.

In turn, `c1cc2[nH]cc(CCN3CCCC3)c2cc1-n1cnnc1` returned an Efficacy in assay [1] of 120%. Moreover, a half-maximal effect in assay [2] (EC50) was put at 2.6 nM. The concentration for half-maximal inhibition (IC50) is 30.2 nM in assay [3] and 3.4 nM in assay [5]. In assay [4], the Selectivity ratio amounted to 9.

In turn, `c1ccc(CO[C@@H]2CCN(CCc3c[nH]c4ccc(-n5cnnc5)cc34)C2)cc1` (stereo in doubt; 4c) [listing 1 of 2 here] had an Efficacy in assay [1] of 84%. In addition, the Selectivity ratio in assay [4] is 12.

For `CN(C)CCc1c[nH]c2ccc(Cn3cncn3)cc12`, the Efficacy in assay [1] stood at 90%.

In assay [6], `CNS(=O)(=O)Cc1ccc2[nH]cc(CCN(C)C)c2c1` displayed an Efficacy of 100%.

Consider `c1ccc(COC[C@@H]2CCN(CCc3c[nH]c4ccc(-n5cnnc5)cc34)C2)cc1`, for which the Efficacy in assay [1] turned out to be 68%. The compound further returned a half-maximal effective concentration (EC50) in assay [2] of 2.1 nM. The half-inhibitory concentration (IC50) in assay [3] came to 88 nM; in assay [5], 2.3 nM. In addition, the Selectivity ratio in assay [4] worked out at 38.

In the case of `CN(Cc1ccccc1)C1CCN(CCCc2c[nH]c3ccc(-n4cnnc4)cc23)CC1`, the Efficacy in assay [1] was 94%. For the same compound, the 50% effective concentration (EC50) in assay [2] was determined as 1.6 nM. Further, the values for the IC50 in assay [3] and in assay [5] were 145 nM and 2.2 nM, respectively. The Selectivity ratio in assay [4] worked out at 66.

Take `c1ccc(CO[C@@H]2CCN(CCc3c[nH]c4ccc(-n5cnnc5)cc34)C2)cc1` (stereo in doubt; 4c) [listing 2 of 2 here]: the EC50 in assay [2] came out at 33 nM. In addition, the half-inhibitory concentration (IC50) in assay [3] came to 280 nM; in assay [5] it was 23 nM.

`c1ccc(CO[C@@H]2CCN(CCc3c[nH]c4ccc(-n5cnnc5)cc34)C2)cc1` (stereo in doubt; 4b) [listing 2 of 2 here] yielded an Efficacy in assay [1] of 81%. In addition, the Selectivity ratio in assay [4] is 23.

In the case of `OC[C@H](NC1CCN(CCCc2c[nH]c3ccc(-n4cnnc4)cc23)CC1)c1ccc(F)cc1`, the Efficacy in assay [1] was determined as 104%. The response in assay [2] was half-maximal at 1.1 nM (EC50). Moreover, the IC50 in assay [3] is 185 nM; in assay [5] it was 0.9 nM. Besides, the Selectivity ratio in assay [4] was 206.

As for `c1ccc(CNC[C@@H]2CCN(CCc3c[nH]c4ccc(-n5cnnc5)cc34)C2)cc1`, in assay [1], the Efficacy worked out at 100%. In assay [2], this compound returned an EC50 of 0.93 nM. The results for the IC50 in assay [3] and in assay [5] were 47 nM and 0.5 nM, respectively. Besides, the Selectivity ratio in assay [4] was determined as 94.
